Data reported in ChEMBL document CHEMBL1828568, “Novel imaging agents for β-amyloid plaque based on the N-benzoylindole core” (Bioorg Med Chem Lett, 2011).
Calls of active or inactive are those of the source. No cut-off for these calls is given here.

Experiments:
[1] = Displacement of [125I]TZDM from amyloid beta (1 to 40) aggregates after 2 hrs by gamma counting
In short: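 Competition binding against [125I]TZDM as radiolabeled standard, using Aβ1–40 aggregates; run in triplicate, results as mean ± SD.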

Mus musculus [2] = organism: Mus musculus; assay: Binding affinity to beta-amyloid plaque in APP/PS1 transgenic mouse C57 brain after 20 mins by fluorescent staining with thioflavin-S; assay type: tissue-based; details: tested as the 125I-labelled form
Mus musculus [3] = organism: Mus musculus; assay: Binding affinity to beta-amyloid plaque in APP/PS1 transgenic mouse C57 brain after 20 mins by autoradiography; assay type: tissue-based; details: tested as the 125I-labelled form
In short: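 In vitro autoradiography of brain sections from AD model mice (C57, APP/PS1), labeled with the 125I-iodinated tracer.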

Row | Compound | Ki [1] | Activity (Mus musculus [2]) | Activity (Mus musculus [3])
1 | COc1ccc(/C=C/C(=O)n2ccc3ccccc32)cc1 | 27.3 nM | – | –
2 | O=C(/C=C/c1ccccc1)n1ccc2cc(I)ccc21 | 8.4 nM | Active | Active
